Assay results reported in ChEMBL document CHEMBL4699498 (J Med Chem, 2020).
Activity calls are given as the source filed them. No cut-off for these calls is given here.

Legend:
[1] = target: T1, Protein cereblon/Poly [ADP-ribose] polymerase 1 (Homo sapiens, UniProt P09874+Q96SW2); assay: Protac activity at CRBN/PARP1 in human MDA-MB-436 cells assessed as induction of PARP1 degradation at 30 nM measured after 2 hrs by Western blot analysis
Target sequence in this assay (P09874 2-1014 limits assumed): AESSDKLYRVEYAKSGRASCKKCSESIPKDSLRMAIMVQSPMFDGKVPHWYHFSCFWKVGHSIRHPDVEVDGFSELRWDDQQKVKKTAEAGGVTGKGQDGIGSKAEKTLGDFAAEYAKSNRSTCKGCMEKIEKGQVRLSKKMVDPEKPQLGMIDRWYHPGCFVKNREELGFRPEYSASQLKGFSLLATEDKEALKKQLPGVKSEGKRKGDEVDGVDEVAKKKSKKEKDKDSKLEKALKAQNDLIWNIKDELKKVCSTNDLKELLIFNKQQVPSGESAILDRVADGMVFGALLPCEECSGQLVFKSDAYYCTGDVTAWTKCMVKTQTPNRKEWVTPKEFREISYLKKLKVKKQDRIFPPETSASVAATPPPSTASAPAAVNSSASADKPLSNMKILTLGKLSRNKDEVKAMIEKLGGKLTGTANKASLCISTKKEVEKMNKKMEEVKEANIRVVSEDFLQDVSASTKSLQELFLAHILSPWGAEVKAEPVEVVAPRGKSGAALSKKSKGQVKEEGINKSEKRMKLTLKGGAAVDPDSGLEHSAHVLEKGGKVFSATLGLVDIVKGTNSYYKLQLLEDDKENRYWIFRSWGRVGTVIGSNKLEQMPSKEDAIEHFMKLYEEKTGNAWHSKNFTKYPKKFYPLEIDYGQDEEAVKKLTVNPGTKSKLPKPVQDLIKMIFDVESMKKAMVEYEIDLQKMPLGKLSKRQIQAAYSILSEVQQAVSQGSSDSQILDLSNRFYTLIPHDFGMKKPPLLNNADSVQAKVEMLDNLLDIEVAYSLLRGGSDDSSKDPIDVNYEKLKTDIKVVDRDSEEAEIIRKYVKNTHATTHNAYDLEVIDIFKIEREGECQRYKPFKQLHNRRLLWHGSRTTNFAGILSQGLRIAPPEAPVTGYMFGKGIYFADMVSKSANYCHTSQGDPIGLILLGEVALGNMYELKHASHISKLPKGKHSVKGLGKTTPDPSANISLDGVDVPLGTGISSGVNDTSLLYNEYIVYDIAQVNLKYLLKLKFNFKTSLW
Target sequence in this assay (Q96SW2 whole entry partner): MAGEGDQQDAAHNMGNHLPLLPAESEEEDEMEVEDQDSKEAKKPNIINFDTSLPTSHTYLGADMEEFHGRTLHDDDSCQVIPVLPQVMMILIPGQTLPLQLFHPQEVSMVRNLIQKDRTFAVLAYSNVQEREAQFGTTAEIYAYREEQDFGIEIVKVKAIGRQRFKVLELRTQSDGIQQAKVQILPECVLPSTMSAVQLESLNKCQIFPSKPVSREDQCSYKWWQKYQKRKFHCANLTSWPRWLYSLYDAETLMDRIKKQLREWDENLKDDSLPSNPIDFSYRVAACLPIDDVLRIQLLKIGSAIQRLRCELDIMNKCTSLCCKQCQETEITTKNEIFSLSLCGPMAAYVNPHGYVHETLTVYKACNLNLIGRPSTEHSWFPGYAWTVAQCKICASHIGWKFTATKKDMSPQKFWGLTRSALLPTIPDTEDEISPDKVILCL

SW-620 = assay: Potentiation of TMZ induced antitumor activity against SW-620 cells xenografted in Balb/c mouse assessed as tumor growth suppression administered intraperitoneally once daily for 5 days; format: functional; conditions: dose mg/kg 5-10, time 5.0 day
Procedure, shortened: (§1)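 Male BALB/c nude mice carried SW620 xenografts (6×10^6 cells s.c.), randomized at ~150 mm³ (6 per group). TMZ 50 mg/kg was given orally once daily on days 0-4, 45 min after the partner drug. Partners were 5 or 10 mg/kg intraperitoneally or 10 mg/kg by oral gavage, daily for 5 days. Vehicle was 5% DMSO/20% PEG400/10% Cremophor EL/65% saline. Tumor volume and body weight were recorded 2-3 times weekly.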

CAPAN-1 = assay: Antiproliferative activity against human CAPAN-1 cells assessed as cell growth inhibition incubated for 13 days by CCK-8 assay; format: functional, cell-based; conditions: CAPAN-1, 312 h
Procedure, shortened: (§2)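 Cells were sub-cultured at least twice and seeded for 24 h before dosing. Compounds came from 10 mM DMSO stocks, given as 10 points of 3-fold serial dilution starting at 10-20 μM. Incubation was about 7 days (Capan-1 13 days) at 37 °C, 5% CO2. Read-out was CCK-8 absorbance at 450 nm, as % growth versus DMSO wells (duplicate wells). IC50 was fitted by nonlinear regression; three independent experiments.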

[2] = Acute toxicity in Balb/c mouse xenografted with SW-620 cells assessed as mean weight loss at 10 mg/kg, ip qd administered for 5 days in presence of TMZ measured on day 9 relative to control; format: organism-based; conditions: in vivo, 216 h, time 9 day
Procedure, shortened: as §1

[3] = Acute toxicity in Balb/c mouse xenografted with Capan1 cells assessed as mean weight loss at 50 mg/kg, ip qd administered for 5 days in presence of cisplatin measured on day 10 relative to control; format: organism-based; conditions: in vivo, 240 h, time 10 day
Procedure, shortened: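 Male BALB/c nude mice carried Capan-1 xenografts (5×10^6 cells s.c.), randomized at ~150 mm³ (6 per group). Treatment was 25 or 50 mg/kg intraperitoneally or 100 mg/kg by oral gavage, once daily on days 0-4. Cisplatin 6 mg/kg in saline was given intraperitoneally on day 2, 45 min after the partner drug. Tumor volume and body weight were measured 2-3 times weekly.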

[4] = target: T1, Protein cereblon/Poly [ADP-ribose] polymerase 1; assay: Protac activity at CRBN/PARP1 in human Capan1 cells assessed as induction of PARP1 degradation at 1 to 1000 nM incubated for 24 hrs by Western blot analysis; format: cell-based; conditions: CAPAN-1, dose nM 1-1000, time 24.0 hrs
Procedure, shortened: (§3)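 Capan-1 cells were treated 24 h (1-1000 nM, or a wider dose range for DC50). Lysis was in RIPA buffer with protease inhibitors, and 20-30 μg protein was blotted. PARP1 was normalized to β-tubulin and to DMSO control, quantified by densitometry. DC50 came from two independent experiments.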
Target sequence in this assay (P09874 2-1014 limits assumed): as the sequence (P09874 2-1014 limits assumed) above
Target sequence in this assay (Q96SW2 whole entry partner): as the sequence (Q96SW2 whole entry partner) above

HUVEC = assay: Cytotoxicity against HUVEC assessed as reduction in cell viability incubated for 120 hrs by CCK-8 assay; format: cell-based; conditions: human
[5] = Acute toxicity in Balb/c mouse assessed as weight loss at 25 to 50 mg/kg, ip administered 5 times a week for 3 weeks; format: organism-based; conditions: in vivo, 504 h, dose 25-50 mg/kg
Procedure, shortened: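 Male BALB/c nude mice (5–6 weeks) received 5×10^6 Capan-1 cells s.c. in the right armpit. At a mean tumour volume of about 150 mm³, mice were randomised by tumour volume and body weight, 6 per group. Dosing was i.p. in 5% DMSO/20% PEG400/10% Cremophor EL/65% saline, once daily five times per week for 3 weeks. Body weight was measured 2–3 times weekly.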

[6] = target: Poly [ADP-ribose] polymerase 1 (Homo sapiens, UniProt P09874); assay: Inhibition of recombinant human C-terminal His-tagged PARP1 expressed in Sf9 insect cells preincubated for 20 mins in presence of activated DNA followed by […] addition and further incubated for 2 hrs by chemiluminescence assay
[7] = target: T1, Protein cereblon/Poly [ADP-ribose] polymerase 1; assay: Protac activity at CRBN/PARP1 in human MDA-MB-436 cells assessed as induction of PARP1 degradation by measuring PARP1 level at 100 nM pretreated for 2 hrs followed by compound washout and measured after 24 hrs by Western blot analysis; format: cell-based
Procedure, shortened: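 MDA-MB-436 cells pretreated 2 h at 100 nM, compound washed out, cells harvested at various times up to 24 h afterwards; PARP1 versus vehicle-treated cells by western blot, β-tubulin loading control.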
Target sequence in this assay (P09874 2-1014 limits assumed): as the sequence (P09874 2-1014 limits assumed) above
Target sequence in this assay (Q96SW2 whole entry partner): as the sequence (Q96SW2 whole entry partner) above

[8] = target: T1, Protein cereblon/Poly [ADP-ribose] polymerase 1; assay: Protac activity at CRBN/PARP1 in human MDA-MB-436 cells assessed as induction of PARP1 degradation at 30 nM measured within 1 hr by Western blot analysis; format: cell-based; conditions: time hrs <=1
Procedure, shortened: (§4)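 Time course at 30 nM in MDA-MB-436 or SW620 cells; PARP1 immunoblotted at successive time points, β-tubulin as loading control.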
Target sequence in this assay (P09874 2-1014 limits assumed): as the sequence (P09874 2-1014 limits assumed) above
Target sequence in this assay (Q96SW2 whole entry partner): as the sequence (Q96SW2 whole entry partner) above

MDA-MB-468 = assay: Antiproliferation activity against human MDA-MB-468 assessed as cell growth inhibition incubated for 7 days by CCK-8 assay; format: functional, cell-based; conditions: time 7.0 day
Procedure, shortened: as §2

[9] = target: T1, Protein cereblon/Poly [ADP-ribose] polymerase 1; assay: Protac activity at CRBN/PARP1 in human 22Rv1 cells assessed as induction of PARP1 degradation measured after 24 hrs by Western blot analysis; format: cell-based
Procedure, shortened: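 The cell line was treated 24 h across a concentration range. PARP1 was measured by western blot against β-tubulin. DC50 is the average of two biologically independent experiments.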
Target sequence in this assay (P09874 whole entry): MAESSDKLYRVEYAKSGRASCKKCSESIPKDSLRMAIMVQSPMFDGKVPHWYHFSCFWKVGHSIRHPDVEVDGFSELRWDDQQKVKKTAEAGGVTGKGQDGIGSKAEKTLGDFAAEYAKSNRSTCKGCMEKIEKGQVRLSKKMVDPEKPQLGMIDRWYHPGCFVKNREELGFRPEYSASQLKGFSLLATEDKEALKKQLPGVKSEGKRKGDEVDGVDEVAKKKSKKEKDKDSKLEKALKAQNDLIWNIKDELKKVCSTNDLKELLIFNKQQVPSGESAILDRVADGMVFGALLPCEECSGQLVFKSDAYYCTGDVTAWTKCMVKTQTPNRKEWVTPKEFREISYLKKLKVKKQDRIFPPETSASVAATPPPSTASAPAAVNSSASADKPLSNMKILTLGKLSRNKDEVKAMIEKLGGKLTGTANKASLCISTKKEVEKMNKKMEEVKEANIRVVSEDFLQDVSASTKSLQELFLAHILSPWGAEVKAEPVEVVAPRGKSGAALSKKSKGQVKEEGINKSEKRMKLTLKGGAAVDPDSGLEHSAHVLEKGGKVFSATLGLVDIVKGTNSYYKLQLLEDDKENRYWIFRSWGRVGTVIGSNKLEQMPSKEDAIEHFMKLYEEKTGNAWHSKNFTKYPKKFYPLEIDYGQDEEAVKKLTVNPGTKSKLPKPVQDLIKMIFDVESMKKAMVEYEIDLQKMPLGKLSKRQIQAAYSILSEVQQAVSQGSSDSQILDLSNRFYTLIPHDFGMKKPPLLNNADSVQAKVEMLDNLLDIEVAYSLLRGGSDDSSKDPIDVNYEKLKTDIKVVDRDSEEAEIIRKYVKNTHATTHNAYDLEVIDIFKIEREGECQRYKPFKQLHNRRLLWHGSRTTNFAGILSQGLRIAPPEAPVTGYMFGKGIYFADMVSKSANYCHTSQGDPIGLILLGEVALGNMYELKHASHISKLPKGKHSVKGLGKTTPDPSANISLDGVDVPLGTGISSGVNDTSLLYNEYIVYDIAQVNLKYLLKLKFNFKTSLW
Target sequence in this assay (Q96SW2 whole entry): as the sequence (Q96SW2 whole entry partner) above

[10] = Plasma concentration in ICR mouse at 25 mg/kg, ip at 8 hrs postinjection by LC-tandem mass spectrometry analysis; format: ADME, organism-based
Procedure, shortened: (§5)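 Female ICR mice (20-23 g, 6-7 weeks old, n = 3) received a single 25 mg/kg intraperitoneal dose formulated in 5% DMSO/15% Solutol HS15/80% D5W. Plasma was sampled at 0.5, 1, 2, 4, 6, 8 and 24 h and protein-precipitated with methanol. Compound was quantified by LC-MS/MS against a standard curve.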

[11] = Plasma concentration in ICR mouse at 25 mg/kg, ip at 1 hr postinjection by LC-tandem mass spectrometry analysis; format: ADME, organism-based
Procedure, shortened: as §5

[12] = target: T1, Protein cereblon/Poly [ADP-ribose] polymerase 1; assay: Protac activity at CRBN/PARP1 in human Capan1 cells assessed as PARP1 protein degradation at 1 to 10 nM incubated for 24 hrs by western blot analysis; format: cell-based; conditions: CAPAN-1, dose nM 1-10, time 24.0 hrs
Procedure, shortened: as §3
Target sequence in this assay (P09874 2-1014 limits assumed): as the sequence (P09874 2-1014 limits assumed) above
Target sequence in this assay (Q96SW2 whole entry partner): as the sequence (Q96SW2 whole entry partner) above

[13] = target: T1, Protein cereblon/Poly [ADP-ribose] polymerase 1; assay: Protac activity at CRBN/PARP1 in human SW-620 cells assessed as induction of PARP1 degradation at 30 nM measured within 1 hr by Western blot analysis; format: cell-based; conditions: time hrs <=1
Procedure, shortened: as §4
Target sequence in this assay (P09874 2-1014 limits assumed): as the sequence (P09874 2-1014 limits assumed) above
Target sequence in this assay (Q96SW2 whole entry partner): as the sequence (Q96SW2 whole entry partner) above

NCM460 = assay: Cytotoxicity against human NCM460 cells assessed as reduction in cell viability incubated for 120 hrs by CCK-8 assay; format: cell-based; conditions: ncm460, 120 h
[14] = target: T1, Protein cereblon/Poly [ADP-ribose] polymerase 1; assay: Protac activity at CRBN/PARP1 in human HCC1937 cells assessed as induction of PARP1 degradation at 30 nM incubated for 1 to 24 hrs by Western blot analysis; format: cell-based; conditions: time hrs 1-24
[15] = Plasma concentration in ICR mouse at 25 mg/kg, ip at 24 hrs postinjection by LC-tandem mass spectrometry analysis; format: ADME, organism-based
Procedure, shortened: as §5

Poly [ADP-ribose] polymerase 1, sequence (P09874 whole entry): as the sequence (P09874 whole entry) above

For O=C(CCCCCCCCCCC(=O)N1CCN(C(=O)c2cc(Cc3n[nH]c(=O)c4ccccc34)ccc2F)CC1)NCCNc1cccc2c1C(=O)N(C1CCC(=O)NC1=O)C2=O (stereo not given), the Activity [1] was “Active”, the Activity (SW-620) was “Dose-dependent effect” and the IC50 (CAPAN-1) was 56 nM. For the same molecule, the Activity [2] was 15%, the Activity [3] was 12% and the Activity [4] was “Active”. For the same molecule, the Activity (HUVEC) was “Non-Toxic”, the Activity [5] was “Non-Toxic” and the IC50 [6] was 2.3 nM. The Activity [7] was “Below limit of detection”, the Activity [8] was “Active” and the Activity (MDA-MB-468) was “Active”. It also gave a DC50 [9] of 0.512 nM, a concentration at 8 h [10] of 95 nM and a concentration at 1 h [11] of 1830 nM. The Activity [12] was “Active”, the Activity [13] was “Active” and the Activity (NCM460) was “Non-Toxic”. The Activity [14] was “Active” and the concentration at 24 h [15] was > 10 nM.
